HNF4A DNA FP = change in binding of human HNF4A to DNA, primary screen, biochemical, fluorescence polarization, FITC-DNA. 1 h. activity change, % at 10 µM. 360,000 compounds, 0.3% hits; in the data active = activity change above about 30%, passing the limit was not always enough
Neddyl block = inhibitors of cullin neddylation, primary screen, biochemical, TR-FRET, uHTS, NAE and Ubc12 | NEDD8-conjugating enzyme Ubc12 (Homo sapiens) + NEDD8-activating enzyme E1 regulatory … | inhibition, % at 25 µM | 360,000 compounds, 0.58% hits; in the data active = inhibition above about 36%
Tb MetRS inh = T. brucei MetRS inhibitors, primary screen, biochemical, luminescence. methionyl-tRNA synthetase (Trypanosoma brucei brucei). purified T. brucei MetRS, ATP depletion, Kinase-Glo luminescence. inhibition, % at 11.9 µM. 360,000 compounds, 0.4% hits;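 active = inhibition above a per-plate cutoff of the control wells' mean inhibition plus 3 SD, cut at about 5.5% in these data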;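 also: 0% = DMSO wells median and 100% = median of wells with control inhibitor compound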
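System: purified T. brucei MetRS enzyme / Detection: Kinase-Glo luciferase luminescence reporting remaining unconsumed ATP / Medium: HEPES buffer with MgCl2, KCl, DTT, spermine, BSA, pyrophosphatase / Replication: singlicate, one well per compound / Evaluation: percent inhibition relative to median high and low control wells / Schedule: 2 h aminoacylation at 25 °C after 15 min preincubation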
Rpn11 block = Rpn11 (PSMD14) deubiquitinase inhibitors, primary screen, biochemical, fluorescence polarization, uHTS; inhibition, % at 20 µM; AID 588493, 2011; 360,000 compounds, 0.59% hits; human 26S proteasome, Ub4-pepOG fluorescence polarization; 20S core pre-blocked with epoxomicin; 26S proteasome non-ATPase regulatory subunit 14 (Homo sapiens), O00487;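 active = inhibition at 20 µM, scaled to each plate's controls, above about 33%, limit read from the data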
Target sequence (O00487 whole entry, looked up): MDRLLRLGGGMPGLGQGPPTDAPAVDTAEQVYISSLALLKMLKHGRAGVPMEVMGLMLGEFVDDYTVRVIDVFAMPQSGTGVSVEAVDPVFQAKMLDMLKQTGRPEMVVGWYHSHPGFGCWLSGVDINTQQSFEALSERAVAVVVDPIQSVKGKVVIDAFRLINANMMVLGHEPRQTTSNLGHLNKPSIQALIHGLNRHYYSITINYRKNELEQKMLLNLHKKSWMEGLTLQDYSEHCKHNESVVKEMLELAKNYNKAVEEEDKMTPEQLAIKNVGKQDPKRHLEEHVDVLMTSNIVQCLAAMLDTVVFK
PREPL inhibitor = PREPL enzyme inhibitors, primary screen, biochemical, fluorescence polarization; Prolyl endopeptidase-like (Homo sapiens), Q4J6C6; recombinant PREPL, fluorescence polarization activity-based probe; inhibition, % at 5.96 µM; 320,000 compounds, 0.68% hits; AID 2751, 2010;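 also: 0% = enzyme with DMSO and 100% = wells lacking enzyme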
CSN deneddyl inh = inhibitors of CSN-mediated cullin deneddylation, primary screen, biochemical, fluorescence polarization, uHTS. AID 651999, 2013. Purified CSN, SCF-Nedd8-OG deneddylation. COP9 signalosome complex subunit 5 (Homo sapiens), Q92905. 360,000 compounds, 0.38% hits. inhibition, % at 12.5 µM;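 active = pattern-corrected inhibition above about 35%, with an unprinted fluorescence ratio check between 0.5 and 1.5, limit read from the data, passing the limit was not always enough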;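 also: 0% = enzyme with substrate and 100% = substrate without enzyme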
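Schedule: reaction 90 min, room temperature / Assay system: HEK293T-derived human Csn5 enzyme / Input: Csn5 at 0.24 nM final / Measure: inhibition of Csn5 cleavage, % / Control set: substrate-only high control, full reaction low control / Technique: fluorescence polarization of the substrate / Buffer or medium: Tris/NaCl/DTT buffer, pH 7.5 / Reagent: SCFSkp2-Nedd8OG substrate at 10 nM final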
PREPL confirm = human PREPL enzyme inhibitors, confirmation, biochemical, fluorescence polarization. shares compounds with PREPL inhibitor. recombinant PREPL, fluorescence polarization activity probe. inhibition, % at 5.96 µM. 2,000 compounds, 67% hits. AID 2803, 2010;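 also: 0% = protein with DMSO and 100% = wells lacking protein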
* hit, by the source's call. In the library only some 2.4% were active in any assay of this set; here they are far more common. Rule as the data show it, unless noted: active = inhibition above about 43%; inactive = the rest.

`Cc1ccc(-n2cccc2C(=S)N=P(N(C)C)(N(C)C)N(C)C)cc1` gave HNF4A DNA FP 0, Neddyl block -2, Tb MetRS inh 0, Rpn11 block 3, PREPL inhibitor 44*, CSN deneddyl inh 5 and PREPL confirm 37.
O=C(N/N=C/c1cn(CCOc2ccccc2)c2ccccc12)c1ccncc1 was read as HNF4A DNA FP 1, Neddyl block 2, Tb MetRS inh 0, Rpn11 block -12, PREPL inhibitor 54*, CSN deneddyl inh 2 and PREPL confirm 43.
Screening O=C(Oc1ccc2ccc(=O)oc2c1)c1cccs1 returned HNF4A DNA FP 2, Tb MetRS inh 1, Rpn11 block -6, PREPL inhibitor 45*, CSN deneddyl inh 12 and PREPL confirm 60*.
`COc1ccc(-c2cc(C(=O)Nc3ccccc3SC)no2)cc1` gave HNF4A DNA FP -1, Neddyl block 30, Tb MetRS inh 0, Rpn11 block 2, PREPL inhibitor 14 and CSN deneddyl inh -3.
Screening CC(C)C[C@H]1CN(CCCC[C@@H]2CNC(=O)C(=O)N2CCc2ccccc2)C(=O)C(=O)N1CCc1ccc(O)cc1 returned HNF4A DNA FP -3, Neddyl block 2, Tb MetRS inh -1 and CSN deneddyl inh -2.
For COc1ccc(C2CC(c3ccccc3C)n3nc(N)nc3N2)cc1 (centres undefined) the results were HNF4A DNA FP 2, Neddyl block 2, Tb MetRS inh 0, Rpn11 block 0, PREPL inhibitor 51*, CSN deneddyl inh 5 and PREPL confirm 48*.
Screening CN(CC(=O)Nc1ccccc1Cl)C(=O)c1cccc(S(=O)(=O)N2CCN(Cc3ccccc3)CC2)c1 returned HNF4A DNA FP 3, Neddyl block 4, Tb MetRS inh -1, Rpn11 block -1, PREPL inhibitor 67*, CSN deneddyl inh 5 and PREPL confirm 70*.
`COCCn1c(-c2ccc(Br)cc2)csc1=Nc1cccnc1` gave HNF4A DNA FP -4, Neddyl block 2, Tb MetRS inh -1, Rpn11 block -2, PREPL inhibitor 48*, CSN deneddyl inh 12 and PREPL confirm 50*.
`CCCCCc1cc(=O)oc2c(C(CCN3CCCC3)c3ccc(N(C)C)cc3)c(OC)cc(OC)c12` (centres undefined) gave HNF4A DNA FP 1, Neddyl block -10, Tb MetRS inh 0, Rpn11 block 9, PREPL inhibitor 50*, CSN deneddyl inh 0 and PREPL confirm 49*.
O=C(CNC(=O)c1ccc(Br)o1)NCc1cccc(Cl)c1 was read as HNF4A DNA FP -4, Neddyl block 2, Tb MetRS inh 2, Rpn11 block -8, PREPL inhibitor 3 and CSN deneddyl inh 4.
`Fc1ccc2[nH]c3c(N4CCN(c5ccccc5)CC4)ncnc3c2c1` gave HNF4A DNA FP 0, Neddyl block 36, Tb MetRS inh 3, Rpn11 block 6, PREPL inhibitor 62*, CSN deneddyl inh 1 and PREPL confirm 48*.

Screens as filed in PubChem.
